A short description of data set [1]: Metabolic stability in human liver microsomes assessed as parent compound remaining at 1 uM after 15 mins in presence of NADPH by HPLC-MS/MS analysis. The note with it: read-out: Stability. The class given is ADME, microsome. An outline of the steps:
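The compound was incubated at 1 µM with human liver microsomes for 15 min, and the percentage of parent compound remaining was measured.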

Data set [2] is described as follows: Metabolic stability in human plasma assessed as parent compound remaining at 1 uM after 1 hr by HPLC-MS/MS analysis. In kind it is ADME, cell-free. As to conditions: read-out: Stability. Summed up:
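The compound was incubated in human plasma for 1 h, and stability was expressed as the percentage of parent compound remaining.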

Experimental findings from ChEMBL document CHEMBL4229349, “Challenging clinically unresponsive medullary thyroid cancer: Discovery and pharmacological activity of novel RET inhibitors” (Eur J Med Chem, 2018) are described below.

Each structure is given as a SMILES string.

On to `Clc1ccc(SCc2n[nH]c(-c3ccc(Cl)cc3)n2)cc1`, for which the remaining at […], 1 µM in data set [1] came out at 40%. In data set [2], the remaining at 1 h, 1 µM was 85%.
